For data set [1], the system named is Brain. Description: Free drug level in spontaneously hypertensive rat brain at 10 mg/kg measured after 24 hrs. It counts as ADME, organism-based. Also on record: dose 10 mg/kg. As to conditions: in vivo. The method, boiled down:
(§1)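 Rats received 10 mg/kg and were sacrificed at peak (about 4 h) or trough (about 24 h) post dose. Total and free drug were measured in plasma, isolated brain and CSF, and the brain/plasma ratio was derived from these.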

Data set [2] has as its system Plasma. Description: Free plasma concentration in spontaneously hypertensive rat at 10 mg/kg measured after 24 hrs. It counts as ADME, organism-based. On the set-up: dose 10 mg/kg. The following applies: in vivo. In short, it runs like this:
as §1

The nature of data set [3]: Ratio of drug level in brain to plasma of spontaneously hypertensive rat at 10 mg/kg. It counts as ADME, organism-based. On the set-up: dose 10 mg/kg. The following applies: read-out: BPR. In short, it runs like this: as §1
Data set [4] is described as follows: Plasma concentration in spontaneously hypertensive rat model at 10 mg/kg measured after 24 hrs. It counts as ADME, organism-based. Also on record: dose 10 mg/kg. The method, boiled down:
as §1

Data set [5] relates to Rattus norvegicus. The data set is described as follows: Antihypertensive activity in spontaneously hypertensive rat model assessed as reduction in heart rate at 10 mg/kg for 7 days. It counts as functional, organism-based. Also on record: dose 10 mg/kg. The method, boiled down: (§2)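 Spontaneously hypertensive rats implanted with telemetry abdominal aorta catheters and dosed daily at 10 mg/kg over 7 days. Heart rate and systolic and diastolic BP were recorded, with change from baseline compared against vehicle-treated animals.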

Data set [6] in a line: Drug level in spontaneously hypertensive rat CSF at 10 mg/kg measured after 4 hrs. It counts as ADME, organism-based, Cerebrospinal fluid. Also on record: dose 10 mg/kg. The following applies: read-out: Drug uptake. The method, boiled down: as §1
Data set [7] can be described thus: Total drug level in spontaneously hypertensive rat brain at 10 mg/kg measured after 24 hrs. It counts as ADME, organism-based. Also on record: dose 10 mg/kg. The following applies: read-out: Drug uptake. The method, boiled down:
as §1

For data set [8], the system named is Plasma. Description: Free plasma concentration in spontaneously hypertensive rat at 10 mg/kg measured after 4 hrs. Type of data set: ADME, organism-based. On the set-up: dose 10 mg/kg. As to conditions: in vivo. The method, boiled down: as §1
In data set [9] the test system is Rattus norvegicus. Description: Antihypertensive activity in spontaneously hypertensive rat model assessed as reduction in systolic BP at 10 mg/kg for 7 days. It counts as functional. The method, boiled down: as §2
Data set [10] deals with Rattus norvegicus. The data set is described as follows: Antihypertensive activity in spontaneously hypertensive rat model assessed as reduction in diastolic BP at 10 mg/kg for 7 days. It counts as functional, organism-based. On the set-up: dose 10 mg/kg. The method, boiled down: as §2
In data set [11] the test system is Brain. Description: Free drug level in spontaneously hypertensive rat brain at 10 mg/kg measured after 4 hrs. Type of data set: ADME, organism-based. Also on record: dose 10 mg/kg. The following applies: in vivo. The method, boiled down: as §1
Data set [12] is described as follows: Total drug level in spontaneously hypertensive rat brain at 10 mg/kg measured after 4 hrs. It counts as ADME, organism-based. Also on record: dose 10 mg/kg. As to conditions: read-out: Drug uptake. The method, boiled down:
as §1

A short description of data set [13]: Drug level in spontaneously hypertensive rat CSF at 10 mg/kg measured after 24 hrs. It counts as ADME, organism-based, Cerebrospinal fluid. On the set-up: dose 10 mg/kg. The following applies: read-out: Drug uptake. The method, boiled down: as §1
A short description of data set [14]: Plasma concentration in spontaneously hypertensive rat model at 10 mg/kg measured after 4 hrs. Type of data set: ADME, organism-based. On the set-up: dose 10 mg/kg. The method, boiled down: as §1
In data set [15] the target is 11-beta-hydroxysteroid dehydrogenase 1 (Rattus norvegicus, UniProt P16232). The data set is described as follows: Inhibition of rat 11beta-HSD1.
For data set [16], the species on record is Homo sapiens. The data set is described as follows: Antihypertensive activity in hypertensive patients assessed as placebo-corrected systolic BP at 6 mg/day.
Data set [17] is filed under the species Homo sapiens. The data set is described as follows: Antihypertensive activity in hypertensive patients assessed as placebo-corrected diastolic BP at 6 mg/day.
Data set [18] deals with Mus musculus. Description: Antihypertensive activity in telemeterized 11beta-HSD1 KO mouse assessed as reduction in systolic BP at 30 mg/kg/day for 11 days. Type of data set: functional. In short, it runs like this: (§3)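 Telemeterized 11β-HSD1 knockout mice and wild-type controls (not littermates) were dosed at 30 mg/kg/day. Systolic BP change was compared with vehicle-treated mice of each genotype, and plasma exposure was also measured.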

For data set [19], the system named is 11-beta-HSD1 (Rattus norvegicus). The data set is described as follows: Binding affinity to rat liver microsomal 11beta-HSD1 by radiometric competition assay. On the technique in general: Liver microsomes are vesicles of endoplasmic reticulum, rich in cytochrome P450 enzymes.
Data set [20] has as its system Mus musculus. Description: Antihypertensive activity in telemeterized wild type mouse assessed as reduction in systolic BP at 30 mg/kg/day for 11 days. Type of data set: functional. In short, it runs like this: as §3
The target of data set [21] is 11-beta-HSD2 (Homo sapiens). Description: Inhibition of human microsomal 11beta-HSD2 assessed as inhibition of […] by cell-based assay.
The species entered for data set [22] is Homo sapiens. Description: Antihypertensive activity in hypertensive patients assessed as placebo-corrected systolic BP at 7 mg/day.
Data set [23] is filed under the species Homo sapiens. The data set is described as follows: Antihypertensive activity in hypertensive patients assessed as placebo-corrected diastolic BP at 7 mg/day.

The values that follow come from ChEMBL document CHEMBL2390937, “Evaluation of selective inhibitors of 11β-HSD1 for the treatment of hypertension” (Bioorg Med Chem Lett, 2013).

Calls of active or inactive are those of the source. The rule behind the calls is not given here.

11-beta-hydroxysteroid dehydrogenase 1, sequence (P16232 whole entry): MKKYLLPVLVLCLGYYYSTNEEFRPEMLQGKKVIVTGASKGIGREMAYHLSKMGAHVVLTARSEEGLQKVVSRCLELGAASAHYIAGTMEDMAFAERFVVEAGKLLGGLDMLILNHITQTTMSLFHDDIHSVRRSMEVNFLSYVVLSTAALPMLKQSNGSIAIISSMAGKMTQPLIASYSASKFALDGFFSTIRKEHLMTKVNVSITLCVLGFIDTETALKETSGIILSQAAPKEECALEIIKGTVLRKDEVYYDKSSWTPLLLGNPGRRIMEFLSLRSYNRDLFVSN

The IC50 is the concentration that inhibits the measured activity by half. In general, Ki refers to a dissociation constant, usually derived from enzyme kinetics or from competition with a known ligand. `CCS(=O)(=O)CCC12CCC(c3nnc(-c4ccccc4C(F)(F)F)n3C)(CC1)CC2`: the results for the “Drug uptake(free)” value with Brain [1] and in the data set with Brain [11] were 0.2 µM and 0.5 µM, respectively. In addition, the “Cp(f)” value with Plasma [2] is 1.9 µM; in the data set on Plasma [8], 9.5 µM. Besides, the Kp in data set [3] is under 1. Moreover, the concentration at 24 h is 6 µM in data set [4], 0.7 µM in data set [7] and 0.7 µM in data set [13]. Also, the outcome in the data set on Rattus norvegicus [5] and in the data set on Rattus norvegicus [10] was Active. Besides, the concentration at 4 h in data set [6] amounted to 5.1 µM; in [12], 5 µM; in data set [14], 24.2 µM. Further, the Activity in the data set on Rattus norvegicus [9] is 3 mmHg. Also, the IC50 in data set [15] came out at 6 nM. In data set [15], this molecule returned a Ki of 3.9 nM.
Regarding `Cn1c(-c2ccccc2C(F)(F)F)nnc1C12CCC(c3nc(-c4ccc(F)cc4)no3)(CC1)CC2`, the “Drug uptake(free)” value with Brain [1] amounted to 0.06 µM; in the data set on Brain [11], 0.08 µM. Moreover, the “Cp(f)” value in the data set with Plasma [2] was determined as 0.05 µM; in the data set with Plasma [8], 0.07 µM. The Kp in data set [3] is over 1. The concentration at 24 h turned out to be 12.1 µM in [4], 39.1 µM in data set [7] and 0.2 µM in data set [13]. Further, the outcome in the data set on Rattus norvegicus [5] and with Rattus norvegicus [10] was Active. Besides, the results for the concentration at 4 h in [6], in [12] and in data set [14] were 0.2 µM, 44.4 µM and 13.9 µM, respectively. Also, the Activity with Rattus norvegicus [9] is reported as over 15 mmHg.
For `F[C@H]1C[C@](c2ccc(Cl)cc2)(c2nnc(C3CC3)n2C2CC2)C1`, the values for the Activity in the data set listed under Homo sapiens [16] and in the data set filed under Homo sapiens [17] were -7.9 mmHg and -5.4 mmHg, respectively.
As to `Cn1c(-c2ccccc2C(F)(F)F)nnc1C12CCC(c3noc(C(C)(F)F)n3)(CC1)CC2`, the “Drug uptake(free)” value in the data set with Brain [1] worked out at 2.4 µM; with Brain [11] it was 3 µM. The “Cp(f)” value is 2.4 µM in the data set on Plasma [2] and 2.5 µM with Plasma [8]. The Kp in data set [3] was over 1. Also, the concentration at 24 h in data set [4] is 25.4 µM; in data set [7], 55.4 µM; in data set [13] it was 3.4 µM. Also, the result in the data set with Rattus norvegicus [5] and in the data set with Rattus norvegicus [10] was Active. Moreover, the Activity with Mus musculus [18] is listed as -5.8 mmHg; with Rattus norvegicus [9], over 15 mmHg; with Mus musculus [20] it was -8 mmHg. Besides, the concentration at 4 h came to 4.4 µM in data set [6], 60.5 µM in data set [12] and 25 µM in data set [14]. In addition, the Bmax in [19] (tested as the 3H-labelled form) was determined as 55500 fmol/mg. For the same molecule, the values for the IC50 in [21] and in data set [15] were 3100 nM and 4.5 nM, respectively. For the same molecule, the Ki in data set [15] stood at 7 nM.
For `CCS(=O)(=O)CCCC12CCC(c3nnc(-c4ccccc4C(F)(F)F)n3C)(CC1)CC2` [MK-0736], the Activity is recorded as -7.7 mmHg in the data set listed under Homo sapiens [22] and -4.4 mmHg in the data set listed under Homo sapiens [23].
Turning to `CCS(=O)(=O)CC12CCC(c3nnc(-c4ccccc4C(F)(F)F)n3C)(CC1)CC2`, the entries for the “Drug uptake(free)” value in the data set with Brain [1] and in the data set on Brain [11] were 0.2 µM and 1.3 µM, respectively. Besides, the “Cp(f)” value with Plasma [2] amounted to 2.1 µM; with Plasma [8] it was 8 µM. Moreover, in [3], the Kp was under 1. Also, the concentration at 24 h in [4] came out at 10.2 µM; in data set [7] it was 0.8 µM; in data set [13], 0.7 µM. In addition, the result with Rattus norvegicus [5] and in the data set on Rattus norvegicus [10] was Active. In addition, the concentration at 4 h in data set [6] came to 2.1 µM; in data set [12], 3.1 µM; in data set [14], 27.7 µM. For the same molecule, the Activity in the data set with Rattus norvegicus [9] is given as 3 mmHg. In [15], this molecule returned an IC50 of 9.1 nM. Besides, in data set [15], the affinity, expressed as Ki, was 13.1 nM.
One may read the Kd as the free concentration of one partner at which half of the binding sites on the other are occupied at equilibrium, for simple one-to-one binding. Read a high Kd as lower affinity. Molecule `[3H]c1cc(-c2nnc(C34CCC(c5noc(C(C)(F)F)n5)(CC3)CC4)n2C)c(C(F)(F)F)cc1[3H]` registered a Kd in [19] of 11 nM.
